# According to ChEMBL document CHEMBL2176966, “Discovery of 6,7-dihydro-5H-pyrrolo[2,3-a]pyrimidines as orally available G protein-coupled receptor 119 agonists” (J Med Chem, 2012):
# Calls of active or inactive are those of the source. No cut-off for these calls is given here.
# Tests used:
# [1] = Cmax in mouse at 30 mg/kg; format: ADME, organism-based; design: dose 30 mg/kg; conditions: in vivo
# Rattus norvegicus [2] = experiment: Antihyperglycemic activity in Wistar rat assessed as glucose excursion curve at 10 mg/kg, po by glucose tolerance test; format: functional
# Mus musculus [3] = experiment: Increase in glucagon level in GPR119 transgenic wild type mouse at 30 mg/kg, po after 60 mins relative to control; format: functional
# Summary of the method: (§1)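 Wild-type and GPR119 knockout mice, fasted overnight, were dosed by oral gavage (30 mg/kg, 10 mL/kg, 0.5% HPMC/0.1% Tween80 vehicle). Plasma was obtained from cardiac blood at 60 min in chilled K2-EDTA containing DPP-4 inhibitor and aprotinin, then stored at −80 °C. Hormone levels were compared with vehicle; n = 8–10.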
# Rattus norvegicus [4] = experiment: Dose normalized AUC (0 to 24 hrs) in rat at 30 mg/kg; format: ADME, organism-based; design: dose 30 mg/kg; conditions: in vivo
# Mus musculus [5] = experiment: Dose normalized AUC (0 to 24 hrs) in mouse at 30 mg/kg; format: ADME, organism-based; design: dose 30 mg/kg; conditions: in vivo
# [6] = Volume of distribution at steady state in rat at 30 mg/kg; format: ADME, organism-based; design: dose 30 mg/kg; conditions: in vivo, read-out: Vdss
# [7] = Volume of distribution at steady state in mouse at 30 mg/kg; format: ADME, organism-based; design: dose 30 mg/kg; conditions: in vivo, read-out: Vdss
# Rattus norvegicus [8] = organism: Rattus norvegicus; experiment: Potentiation of 12 mM of glucose-induced insulin secretion in rat islet at 0.3 uM
# [9] = Equilibrium solubility of the compound in fasted simulated intestinal fluid; format: physicochemical
# Rattus norvegicus [10] = experiment: Increase of glucose infusion rate in Wistar rat at 10 mg/kg, po; format: functional, organism-based; design: dose 10 mg/kg
# Summary of the method: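 Catheterized male Wistar rats (300–350 g, jugular and femoral lines, one week recovery) were fasted overnight and gavaged with vehicle (n = 19) or compound (n = 8). After ~90 min, an IV glucose bolus over 15–30 s was followed by variable-rate glucose infusion. The infusion was adjusted to clamp plasma glucose at 190–210 mg/dL, and the required infusion rate was recorded. Serum glucose was measured by analyzer.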
# Mus musculus [11] = experiment: Increase in PYY level in GPR119 transgenic wild type mouse at 30 mg/kg, po after 60 mins relative to control; format: functional; summary of the method: as §1
# Mus musculus [12] = experiment: Increase in glucagon level in GPR119 knockout mouse at 30 mg/kg, po after 60 mins; format: functional, organism-based; design: dose 30 mg/kg; summary of the method: as §1
# Mus musculus [13] = experiment: Increase in GLP-1 level in GPR119 transgenic wild type mouse at 30 mg/kg, po after 60 mins by electrochemiluminescence assay relative to control; format: functional
# Summary of the method: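 Wild-type and GPR119 knockout mice, fasted overnight, received vehicle (0.5% HPMC/0.1% Tween80) or 30 mg/kg by oral gavage at 10 mL/kg. At 60 min, blood was taken by cardiac puncture under isoflurane into chilled K2-EDTA tubes with DPP-4 inhibitor and aprotinin (250 KIU/mL). Plasma was spun at 4 °C and stored at −80 °C. Total GLP-1 was measured by electrochemiluminescence immunoassay; n = 10.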
# [14] = Half life in mouse at 30 mg/kg; format: ADME, organism-based; design: dose 30 mg/kg; conditions: in vivo
# [15] = Induction of GLP1 secretion in mouse GLUTag cells after 2 hrs; format: functional, cell-based
# Summary of the method: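 GLUTag cells were grown to 80% confluence on Matrigel-coated plates in DMEM with 2 mM L-glutamine and 10% FBS. They were preincubated 30 min in Krebs-Ringer buffer (10 mM D-glucose, 0.1% BSA, DPP-IV inhibitor). Compound was then added at varying concentrations in the same buffer for 2 h at 37 °C, 5% CO2. Cleared supernatant was assayed for amidated (active) GLP-1 by sandwich electrochemiluminescence immunoassay.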
# Cytochrome P450 2C9 = Cytochrome P450 2C9 (Homo sapiens, UniProt P11712); experiment: Inhibition of CYP2C9; format: ADME
# Mus musculus [16] = experiment: Increase in GIP level in GPR119 transgenic wild type mouse at 30 mg/kg, po after 60 mins by ELISA relative to control; format: functional
# Summary of the method: (§2)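 Overnight-fasted wild-type or GPR119 knockout mice were given vehicle (0.5% HPMC/0.1% Tween80) or 30 mg/kg orally at 10 mL/kg. Cardiac blood was drawn 60 min post-dose under isoflurane into chilled K2-EDTA with DPP-4 inhibitor and aprotinin (250 KIU/mL). Plasma was prepared at 4 °C and held at −80 °C. Total GIP was measured by ELISA; n = 10.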
# Rattus norvegicus [17] = experiment: Increase of C-peptide level in Wistar rat at 10 mg/kg, po after 10 to 90 mins; format: functional, organism-based; design: dose 10 mg/kg
# Summary of the method: (§3)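 Male Wistar rats (300–350 g) with jugular and femoral vein catheters, one week post-surgery, fasted overnight. Randomized to vehicle (n = 19) or oral compound (n = 8). About 90 min after gavage, a hyperglycemic clamp was started: a glucose bolus into the femoral vein, then variable-rate infusion holding glucose at 190–210 mg/dL. Serum C-peptide was measured by RIA, first phase 0–5 min and second phase 10–90 min.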
# [18] = Half life in rat at 30 mg/kg; format: ADME, organism-based; design: dose 30 mg/kg; conditions: in vivo
# [19] = Ratio of drug level brain to plasma in rat at 30 mg/kg; format: ADME, organism-based; design: dose 30 mg/kg; conditions: read-out: BPR
# Rattus norvegicus [20] = experiment: Increase of C-peptide level in Wistar rat at 10 mg/kg, po up to 5 mins; format: functional, organism-based; design: dose 10 mg/kg; summary of the method: as §3
# [21] = Clearance in rat at 30 mg/kg; format: ADME, organism-based; design: dose 30 mg/kg; conditions: in vivo
# MAO-B = molecular target: T1, MAO-B (Homo sapiens, UniProt P27338); experiment: Inhibition of MAO-B at 10 uM
# T1 sequence (P27338 whole entry): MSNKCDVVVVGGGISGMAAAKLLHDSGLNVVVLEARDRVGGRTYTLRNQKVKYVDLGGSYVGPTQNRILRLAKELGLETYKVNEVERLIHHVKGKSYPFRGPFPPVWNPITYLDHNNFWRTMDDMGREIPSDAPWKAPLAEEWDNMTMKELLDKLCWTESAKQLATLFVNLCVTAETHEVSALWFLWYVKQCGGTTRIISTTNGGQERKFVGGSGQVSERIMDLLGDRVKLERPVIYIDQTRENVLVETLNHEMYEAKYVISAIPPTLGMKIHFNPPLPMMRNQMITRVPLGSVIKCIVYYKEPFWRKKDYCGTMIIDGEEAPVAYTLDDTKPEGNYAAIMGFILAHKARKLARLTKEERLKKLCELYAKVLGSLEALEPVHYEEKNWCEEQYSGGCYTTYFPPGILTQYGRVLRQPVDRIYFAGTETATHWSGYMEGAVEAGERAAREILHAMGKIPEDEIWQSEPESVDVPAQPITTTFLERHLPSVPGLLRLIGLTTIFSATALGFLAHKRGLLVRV
# Summary of the method: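 Compound was tested at 10 μM in a panel of 68 receptors, ion channels and enzymes. Percent inhibition or stimulation was recorded.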
# [22] = Oral bioavailability in rat at 30 mg/kg; format: ADME, organism-based; conditions: in vivo
# Mus musculus [23] = experiment: Increase in GIP level in GPR119 knockout mouse at 30 mg/kg, po after 60 mins by ELISA relative to control; format: functional, organism-based; design: dose 30 mg/kg; summary of the method: as §2
# Mus musculus [24] = experiment: Increase in PYY level in GPR119 knockout mouse at 30 mg/kg, po after 60 mins; format: functional, organism-based; design: dose 30 mg/kg; summary of the method: as §1
# [25] = Clearance in mouse at 30 mg/kg; format: ADME, organism-based; design: dose 30 mg/kg; conditions: in vivo
# Mus musculus [26] = experiment: Toxicity in C57BL/6 mouse assessed as effect on food intake at 10 mg/kg, po measured up to 24 hrs; format: organism-based; design: dose 10 mg/kg, route oral; conditions: in vivo
# Summary of the method: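 Individually housed male C57BL/6 mice were fasted overnight and given 10 mg/kg. Normal-chow hoppers were weighed and returned. Hopper weights were recorded at 1, 2, 4, 6 and 24 h post-dose and compared with vehicle-treated mice.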
# Sequence of Cytochrome P450 2C9 (P11712 whole entry): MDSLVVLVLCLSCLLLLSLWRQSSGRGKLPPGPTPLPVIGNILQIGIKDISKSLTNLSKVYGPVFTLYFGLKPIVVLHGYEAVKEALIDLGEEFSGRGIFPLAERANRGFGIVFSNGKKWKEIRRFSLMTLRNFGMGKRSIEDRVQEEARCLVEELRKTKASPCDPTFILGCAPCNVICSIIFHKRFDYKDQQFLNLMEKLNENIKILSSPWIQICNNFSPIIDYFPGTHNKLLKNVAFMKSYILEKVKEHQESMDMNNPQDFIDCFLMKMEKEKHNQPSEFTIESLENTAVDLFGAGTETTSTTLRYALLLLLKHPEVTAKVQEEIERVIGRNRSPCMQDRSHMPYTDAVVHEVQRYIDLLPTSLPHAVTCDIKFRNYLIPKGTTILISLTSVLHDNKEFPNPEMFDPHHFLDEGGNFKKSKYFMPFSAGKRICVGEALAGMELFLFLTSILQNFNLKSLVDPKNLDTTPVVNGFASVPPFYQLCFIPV
smiles,measurement,setting,value
CC(C)OC(=O)N1CCC(Oc2ncnc3c2CCN3c2ccc(S(C)(=O)=O)cc2F)CC1,Cmax,[1],8.4 µM
same,Activity,Rattus norvegicus [2],43%
same,fold change (FC),Mus musculus [3],2
same,AUC/dose,Rattus norvegicus [4],2.04 µg·h/mL
same,AUC/dose,Mus musculus [5],1.7 µg·h/mL
same,Vd,[6],1.5 L/kg
same,Vd,[7],0.7 L/kg
same,Activity,Rattus norvegicus [8],Active
same,solubility thermodynamic,[9],4 µg/mL
same,Activity,Rattus norvegicus [10],Active
same,fold change (FC),Mus musculus [11],3
same,Activity,Mus musculus [12],inactive
same,fold change (FC),Mus musculus [13],4
same,half-life,[14],2.8 h
same,EC50,[15],0.02 µM
same,IC50,Cytochrome P450 2C9,3 µM
same,fold change (FC),Mus musculus [16],2
same,Activity,Rattus norvegicus [17],Active
same,half-life,[18],8.7 h
same,Kp,[19],0.7
same,Activity,Rattus norvegicus [20],Active
same,clearance,[21],8.4 mL/min/kg
same,inhibition at 10 µM,MAO-B,54%
same,bioavailability,[22],66%
same,Activity,Mus musculus [23],inactive
same,Activity,Mus musculus [24],inactive
same,clearance,[25],7.2 mL/min/kg
same,Activity,Mus musculus [26],Non-toxic
